The values that follow come from ChEMBL document CHEMBL2375243, “Synthesis and antioxidant properties of substituted 2-phenyl-1H-indoles” (Bioorg Med Chem Lett, 2013).

The source made the active and inactive calls. No cut-off for these calls is given here.

A short description of test [1]: Antioxidant activity of the compound assessed as inhibition of xanthine-xanthine oxidase-mediated superoxide radical formation at 0.1 mM after 3 mins by NBT reduction assay relative to control. It counts as functional. The method in brief: (§1)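 Superoxide anion generated by xanthine/xanthine oxidase and detected spectrophotometrically by nitroblue tetrazolium reduction. Test concentrations 1 mM and 0.1 mM, melatonin as positive control. Values are % mean inhibition from at least triplicate determinations.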

Test [2] has as its system Liver. In words: Antioxidant activity in Wistar rat liver assessed as inhibition of Fe2+/ascorbate-induced lipid peroxidation at 1 mM after 1 hr by TBARS assay relative to control. It counts as functional, tissue-based. The method in brief: (§2)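 Lipid peroxidation assay: MDA formation measured with thiobarbituric acid. Tested at 1 mM and 0.1 mM, melatonin as positive control. Values are % mean inhibition from at least triplicate analyses.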

Test [3] concerns Radical scavenging activity. Put plainly: Antioxidant activity of the compound assessed as DPPH free radical scavenging activity at 1 mM after 30 mins by spectrophotometric analysis relative to control. It counts as functional. In outline:
(§3)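 Free-radical scavenging measured as bleaching of the stable radical DPPH at 517 nm. Tested at 1 mM and 0.1 mM, melatonin as positive control. Results are % mean inhibition, average of at least triplicate analyses.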
On the technique in general: Loss of DPPH colour is used to gauge radical scavenging.

Test [4] in a line: Antioxidant activity of the compound assessed as inhibition of xanthine-xanthine oxidase-mediated superoxide radical formation at 1 mM after 3 mins by NBT reduction assay relative to control. It counts as functional. In outline: as §1
In test [5] the test system is Radical scavenging activity. In words: Antioxidant activity of the compound assessed as DPPH free radical scavenging activity at 0.1 mM after 30 mins by spectrophotometric analysis relative to control. It counts as functional. The method in brief: as §3
The test system of test [6] is Liver. In words: Antioxidant activity in Wistar rat liver assessed as inhibition of Fe2+/ascorbate-induced lipid peroxidation at 0.1 mM after 1 hr by TBARS assay relative to control. It counts as functional, tissue-based. The method in brief:
as §2

The inhibition is how much of the control response was suppressed. Take `O=[N+]([O-])c1ccc(-c2cc3cc(F)cc(Cl)c3[nH]2)cc1`: the inhibition entry in test [1] and in test [5] was “inactive” each time. Besides, the inhibition in test [2] was determined as 20%; in test [3], 5%; in test [4] it was 39%; in test [6], 5%.

For the compound `COc1ccc(-c2cc3cc(F)ccc3[nH]2)cc1F`, the inhibition entry in test [1], in test [3], in test [4] and in test [5] was “inactive” each time. The inhibition in test [2] worked out at 13%; in test [6], 7%.

For the compound `COc1ccc(-c2cc3cc(F)cc(Cl)c3[nH]2)cc1`, the inhibition entry in test [1], in test [3] and in test [5] was “inactive” each time. For the same compound, the inhibition in test [2] came to 33%; in test [4], 32%; in test [6] it was 6%.

As to `COc1cc(-c2cc3ccccc3[nH]2)cc(OC)c1OC`, the inhibition in test [1] turned out to be 13%; in test [2], 28%; in test [3], 35%; in test [4], 42%; in test [5], 9%; in test [6], 33%.

In the case of `Nc1ccc(-c2cc3cc(F)ccc3[nH]2)cc1`, the inhibition in test [1] worked out at 20%; in test [2] it was 19%; in test [3], 28%; in test [4], 35%; in test [5], 18%; in test [6] it was 17%.

In the case of `COc1ccc(-c2cc3ccccc3[nH]2)cc1`, the inhibition in test [1] was found to be 12%; in test [2], 24%; in test [3], 38%; in test [4], 43%; in test [5] it was 6%; in test [6] it was 14%.

As to `COc1ccc2[nH]c(-c3ccc(N)cc3)cc2c1`, the inhibition was 14% in test [1]; 42% in test [2]; 85% in test [3]; 35% in test [4]; 69% in test [5]; 33% in test [6].

Regarding `COc1cc(-c2cc3cc(F)ccc3[nH]2)cc(OC)c1OC`, the inhibition in test [1] worked out at 9%; in test [2] it was 19%; in test [3], 23%; in test [4], 50%; in test [5] it was 3%; in test [6], 10%.

For `Nc1ccc(-c2cc3ccc(F)cc3[nH]2)cc1`, the inhibition amounted to 35% in test [1]; 35% in test [2]; 80% in test [3]; 81% in test [4]; 65% in test [5]; 22% in test [6].

As to `COc1ccc2[nH]cc(CCNC(C)=O)c2c1`, the inhibition came to 19% in test [1]; 85% in test [2]; 98% in test [3]; 75% in test [4]; 81% in test [5]; 45% in test [6].

`Nc1ccc(-c2cc3cccc(F)c3[nH]2)cc1`: the inhibition worked out at 15% in test [1]; 30% in test [2]; 77% in test [3]; 23% in test [4]; 43% in test [5]; 26% in test [6].

For the compound `Nc1ccc(-c2cc3ccc(Cl)cc3[nH]2)cc1`, the inhibition is 17% in test [1]; 35% in test [2]; 77% in test [3]; 20% in test [4]; 50% in test [5]; 35% in test [6].

Take `Nc1ccc(-c2cc3cc(Cl)ccc3[nH]2)cc1`: the inhibition entry in test [1] is “inactive”. The inhibition was 31% in test [2]; 70% in test [3]; 22% in test [4]; 23% in test [5]; 30% in test [6].

Consider `COc1ccc(-c2cc3cc(F)cc(Cl)c3[nH]2)cc1OC`, for which the inhibition result in test [1] and in test [5] was “inactive” in each case. In addition, the inhibition in test [2] amounted to 24%; in test [3], 10%; in test [4], 39%; in test [6], 13%.

`Nc1ccc(-c2cc3c(Cl)cccc3[nH]2)cc1`: the inhibition result in test [1] is “inactive”. For the same compound, the inhibition in test [2] came out at 30%; in test [3], 69%; in test [4], 18%; in test [5], 44%; in test [6], 30%.

On to `Nc1ccc(-c2cc3ccccc3[nH]2)cc1`, for which the inhibition was found to be 16% in test [1]; 26% in test [2]; 74% in test [3]; 30% in test [4]; 43% in test [5]; 13% in test [6].

For `COc1ccc(-c2cc3ccccc3[nH]2)cc1OC`, the inhibition came to 12% in test [1]; 27% in test [2]; 44% in test [3]; 70% in test [4]; 12% in test [5]; 13% in test [6].

On to `COc1ccc(-c2cc3cc(F)ccc3[nH]2)cc1OC`, for which, in test [1], the inhibition result is “inactive”. For the same compound, the inhibition came out at 24% in test [2]; 21% in test [3]; 51% in test [4]; 2% in test [5]; 10% in test [6].
